Experiments:
Prothrombin [1] = molecular target: Prothrombin (Bos taurus, UniProt P00735); experiment: Inhibitory activity against bovine thrombin
[2] = The compound was evaluated for the dose to double the control plasma APTT value in the human plasma.; format: functional
How it was run: (§1)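 Human blood was anticoagulated with one-tenth volume 3.8% trisodium citrate and centrifuged at 1300g for 20 min to give platelet-poor plasma. Plasma was spiked with compound at 0 to about 150 μM. It was activated 5 min at 37 °C with bovine cephalin (ellagic acid) reagent, and clotting was started with 20 mM CaCl2. Clot time was read on a coagulometer. Concentration doubling APTT was read from a concentration–APTT plot.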

Prothrombin [3] = molecular target: T1, Prothrombin (Homo sapiens, UniProt P00734); experiment: The compound was evaluated for the inhibitory activity against human thrombin
How it was run: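 Human thrombin (0.0625 U/mL final) in 0.05 M TRIS-HCl pH 8.4 with S-2238, started by enzyme. Absorbance slope at 405 nm was read over 30 s. A range-finding run at about 0.01–100 μM was followed by substrate at 3.125–100 μM with at least two inhibitor levels plus vehicle. DMSO was below 0.5%. Ki = [i]/(Kp/Km − 1) from double-reciprocal plots.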

[4] = The compound was evaluated for the dose to double the control plasma APTT value in the human plasma; format: functional; how it was run: as §1
Prothrombin [5] = molecular target: T1, Prothrombin; experiment: Inhibitory activity against human thrombin

| Compound | Ki (Prothrombin [1]) | other results |
| --- | --- | --- |
| CC1CNc2c(cccc2S(=O)(=O)NC(CCCN=C(N)N)C(=O)N2CCCC(O)C2)C1 (centres undefined) | 360 nM | – |
| CC(=O)NCCC1CCN(C(=O)C(CCCN=C(N)N)NS(=O)(=O)c2cccc3c2NCC(C)C3)CC1 (centres undefined) | 45 nM | IC200 [2]: 1.8 µM; Ki (Prothrombin [3]): 66 nM |
| CC1CNc2c(cccc2S(=O)(=O)NC(CCCN=C(N)N)C(=O)N2CCC(CCOC(=O)CCC(=O)O)CC2)C1 (centres undefined) | 34 nM | – |
| CC1CNc2c(cccc2S(=O)(=O)NC(CCCN=C(N)N)C(=O)N2CCCC2)C1 (centres undefined) | 795 nM | – |
| CC1CNc2c(cccc2S(=O)(=O)NC(CCCN=C(N)N)C(=O)N2CCC(O)CC2)C1 (centres undefined) | 5180 nM | – |
| CC1CNc2c(cccc2S(=O)(=O)NC(CCCN=C(N)N)C(=O)N2CCCCC2CO)C1 (centres undefined) | 64 nM | – |
| CC1CNc2c(cccc2S(=O)(=O)NC(CCCNC(=N)N)C(=O)N2CCC(CO)CC2)C1 (centres undefined) | 64 nM | – |
| C[C@H]1CNc2c(cccc2S(=O)(=O)NC(CCCNC(=N)N)C(=O)N2CCC(CCO)CC2)C1 (some centres undefined) | 46 nM | – |
| CC1CNc2c(cccc2S(=O)(=O)NC(CCCN=C(N)N)C(=O)N2CCC(CCNC(=O)CCC(=O)O)CC2)C1 (centres undefined) | 650 nM | – |
| CC1CNc2c(cccc2S(=O)(=O)NC(CCCN=C(N)N)C(=O)N2CCC[C@@H](CO)C2)C1 (some centres undefined) | 1500 nM | – |
| CC(C)(c1ccccc1)c1cccc(S(=O)(=O)NC(CCCN=C(N)N)C(=O)N2CCC[C@H]2CO)c1 (some centres undefined) | 2900 nM | – |
| N=C(N)NCCCC(NS(=O)(=O)c1cccc2c1NCCC2)C(=O)N1CCC(CCO)CC1 (centres undefined) | 490 nM | – |
| CC(=O)NCCC1CCN(C(=O)C(CCCN=C(N)N)NS(=O)(=O)c2cccc3c2NCC(C)(C)C3)CC1 (centres undefined) | – | IC200 [4]: 2.15 µM; Ki (Prothrombin [5]): 43 nM |
| CC(C)(c1ccccc1)c1cccc(S(=O)(=O)NC(CCCNC(=N)N)C(=O)N2CCCC[C@H]2CO)c1 (some centres undefined) | 3000 nM | – |
| CC1CNc2c(cccc2S(=O)(=O)NC(CCCN=C(N)N)C(=O)N2CCC(CC(=O)O)CC2)C1 (centres undefined) | 2600 nM | – |
| CC1(C)CNc2c(cc(Cl)cc2S(=O)(=O)NC(CCCN=C(N)N)C(=O)N2CCC(CCF)CC2)C1 (centres undefined) | – | IC200 [4]: 3.25 µM; Ki (Prothrombin [5]): 6.6 nM |
| CC1CNc2c(cccc2S(=O)(=O)NC(CCCN=C(N)N)C(=O)N2CCC(CCNC(=O)CCP(=O)(O)O)CC2)C1 (centres undefined) | 35200 nM | – |
| CCC1CCN(C(=O)C(CCCN=C(N)N)NS(=O)(=O)c2cccc3c2NCC(C)C3)CC1 (centres undefined) | 27 nM | IC200 [4]: 6.27 µM |
| CC1CNc2c(cccc2S(=O)(=O)NC(CCCNC(=N)N)C(=O)N2CCC(CCOC(=O)CCCC(=O)O)CC2)C1 (centres undefined) | 170 nM | – |

Reference: ChEMBL document CHEMBL1132465, “Design and synthesis of thrombin inhibitors: analogues of MD-805 with reduced stereogenicity and improved potency” (J Med Chem, 1999)
